From ChEMBL document CHEMBL1671735, “Genetic factors associated with elevated carbapenem resistance in KPC-producing Klebsiella pneumoniae” (2010)
Converted amounts (≈) assume the structure as drawn.

How the values were obtained:
Format in all cases: functional
Klebsiella pneumoniae [1] = test: Antimicrobial activity against OmpK35-deficient Carbapenem-resistant Klebsiella pneumoniae isolate ART2008226 expressing KPC beta lactamase by broth microdilution method
Klebsiella pneumoniae [2] = test: Antimicrobial activity against OmpK35-deficient Carbapenem-resistant Klebsiella pneumoniae isolate ART2008142 expressing KPC beta lactamase by broth microdilution method
Klebsiella pneumoniae [3] = test: Antimicrobial activity against Carbapenem-resistant Klebsiella pneumoniae isolate AIS081058 expressing KPC beta lactamase by broth microdilution method
Klebsiella pneumoniae [4] = test: Antimicrobial activity against OmpK35-deficient Carbapenem-resistant Klebsiella pneumoniae isolate AIS070654 expressing KPC beta lactamase by broth microdilution method
Klebsiella pneumoniae [5] = test: Antimicrobial activity against OmpK35-deficient Carbapenem-resistant Klebsiella pneumoniae isolate AIS081072 expressing KPC beta lactamase by broth microdilution method
Klebsiella pneumoniae [6] = test: Antimicrobial activity against Carbapenem-resistant Klebsiella pneumoniae isolate AIS080884 expressing KPC beta lactamase by broth microdilution method
Klebsiella pneumoniae [7] = test: Antimicrobial activity against OmpK35-deficient Carbapenem-resistant Klebsiella pneumoniae isolate ART2008140 expressing KPC beta lactamase by broth microdilution method
Klebsiella pneumoniae [8] = test: Antimicrobial activity against OmpK35-deficient Carbapenem-resistant Klebsiella pneumoniae isolate AIS070446 expressing KPC beta lactamase by broth microdilution method
How it was run: (§1)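 The clinical K. pneumoniae isolates had been referred to CDC for susceptibility testing. bla_KPC was confirmed by PCR and subtyped by bidirectional sequencing of a 1,011-bp amplicon. Isolates were typed by PFGE of XbaI-digested DNA.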

Klebsiella pneumoniae [9] = test: Antimicrobial activity against Carbapenem-resistant Klebsiella pneumoniae isolate HIP10924 expressing KPC beta lactamase by broth microdilution method
Klebsiella pneumoniae [10] = test: Antimicrobial activity against Carbapenem-resistant Klebsiella pneumoniae isolate ART2008028 expressing KPC beta lactamase by broth microdilution method
Klebsiella pneumoniae [11] = test: Antimicrobial activity against OmpK35-deficient Carbapenem-resistant Klebsiella pneumoniae isolate ART2008137 expressing KPC beta lactamase by broth microdilution method; how it was run: as §1
Klebsiella pneumoniae [12] = test: Antimicrobial activity against OmpK35-deficient Carbapenem-resistant Klebsiella pneumoniae isolate HIP14474 expressing KPC beta lactamase by broth microdilution method
Klebsiella pneumoniae [13] = test: Antimicrobial activity against OmpK35-deficient Carbapenem-resistant Klebsiella pneumoniae isolate ART2008136 expressing KPC beta lactamase by broth microdilution method; how it was run: as §1
Klebsiella pneumoniae [14] = test: Antimicrobial activity against OmpK35-deficient Carbapenem-resistant Klebsiella pneumoniae isolate ART2008022 expressing KPC beta lactamase by broth microdilution method
Klebsiella pneumoniae [15] = test: Antimicrobial activity against OmpK35-deficient Carbapenem-resistant Klebsiella pneumoniae isolate ART2008139 expressing KPC beta lactamase by broth microdilution method
Klebsiella pneumoniae [16] = test: Antimicrobial activity against OmpK35-deficient Carbapenem-resistant Klebsiella pneumoniae isolate ART2008143 expressing KPC beta lactamase by broth microdilution method
Klebsiella pneumoniae [17] = test: Antimicrobial activity against OmpK35-deficient Carbapenem-resistant Klebsiella pneumoniae isolate AIS080949 expressing KPC beta lactamase by broth microdilution method
Klebsiella pneumoniae [18] = test: Antimicrobial activity against OmpK35-deficient Carbapenem-resistant Klebsiella pneumoniae isolate HIP14358 expressing KPC beta lactamase by broth microdilution method
Klebsiella pneumoniae [19] = test: Antimicrobial activity against OmpK35-deficient Carbapenem-resistant Klebsiella pneumoniae isolate AIS080792 expressing KPC beta lactamase by broth microdilution method
Klebsiella pneumoniae [20] = test: Antimicrobial activity against OmpK35-deficient Carbapenem-resistant Klebsiella pneumoniae isolate ART2008138 expressing KPC beta lactamase by broth microdilution method
Klebsiella pneumoniae [21] = test: Antimicrobial activity against Carbapenem-resistant Klebsiella pneumoniae isolate ART2008024 expressing KPC beta lactamase by broth microdilution method
Klebsiella pneumoniae [22] = test: Antimicrobial activity against OmpK35-deficient Carbapenem-resistant Klebsiella pneumoniae isolate ART2008026 expressing KPC beta lactamase by broth microdilution method
Klebsiella pneumoniae [23] = test: Antimicrobial activity against OmpK35-deficient Carbapenem-resistant Klebsiella pneumoniae isolate AIS081042 expressing KPC beta lactamase by broth microdilution method
Klebsiella pneumoniae [24] = test: Antimicrobial activity against OmpK35-deficient Carbapenem-resistant Klebsiella pneumoniae isolate AIS080571 expressing KPC beta lactamase by broth microdilution method
Klebsiella pneumoniae [25] = test: Antimicrobial activity against OmpK35,OmpK36-deficient Carbapenem-resistant Klebsiella pneumoniae isolate ART2008141 expressing KPC beta lactamase by broth microdilution method
Klebsiella pneumoniae [26] = test: Antimicrobial activity against OmpK35,OmpK36-deficient Carbapenem-resistant Klebsiella pneumoniae isolate ART2008135 expressing KPC beta lactamase by broth microdilution method
Klebsiella pneumoniae [27] = test: Antimicrobial activity against OmpK35,OmpK36-deficient Carbapenem-resistant Klebsiella pneumoniae isolate ART2008027 expressing KPC beta lactamase by broth microdilution method

C[C@@H](O)[C@H]1C(=O)N2C(C(=O)O)=C(S[C@@H]3CN[C@H](C(=O)Nc4cccc(C(=O)O)c4)C3)[C@H](C)[C@H]12
MIC (Klebsiella pneumoniae [1]): < 0.5 µg/mL
MIC (Klebsiella pneumoniae [2]): 8 µg/mL (≈ 16.8 µM)
MIC (Klebsiella pneumoniae [3]): 2 µg/mL (≈ 4.21 µM)
MIC (Klebsiella pneumoniae [4]): 2 µg/mL (≈ 4.21 µM)
MIC (Klebsiella pneumoniae [5]): 8 µg/mL (≈ 16.8 µM)
MIC (Klebsiella pneumoniae [6]): 8 µg/mL (≈ 16.8 µM)
MIC (Klebsiella pneumoniae [7]): 8 µg/mL (≈ 16.8 µM)
MIC (Klebsiella pneumoniae [8]): 4 µg/mL (≈ 8.41 µM)
MIC (Klebsiella pneumoniae [9]): 4 µg/mL (≈ 8.41 µM)
MIC (Klebsiella pneumoniae [10]): 8 µg/mL (≈ 16.8 µM)
MIC (Klebsiella pneumoniae [11]): 16 µg/mL (≈ 33.6 µM)
MIC (Klebsiella pneumoniae [12]): 16 µg/mL (≈ 33.6 µM)
MIC (Klebsiella pneumoniae [13]): 16 µg/mL (≈ 33.6 µM)
MIC (Klebsiella pneumoniae [14]): 32 µg/mL (≈ 67.3 µM)
MIC (Klebsiella pneumoniae [15]): 16 µg/mL (≈ 33.6 µM)
MIC (Klebsiella pneumoniae [16]): 64 µg/mL (≈ 135 µM)
MIC (Klebsiella pneumoniae [17]): 64 µg/mL (≈ 135 µM)
MIC (Klebsiella pneumoniae [18]): 64 µg/mL (≈ 135 µM)
MIC (Klebsiella pneumoniae [19]): 64 µg/mL (≈ 135 µM)
MIC (Klebsiella pneumoniae [20]): 128 µg/mL (≈ 269 µM)
MIC (Klebsiella pneumoniae [21]): 128 µg/mL (≈ 269 µM)
MIC (Klebsiella pneumoniae [22]): 256 µg/mL (≈ 538 µM)
MIC (Klebsiella pneumoniae [23]): 256 µg/mL (≈ 538 µM)
MIC (Klebsiella pneumoniae [24]): 256 µg/mL (≈ 538 µM)
MIC (Klebsiella pneumoniae [25]): 256 µg/mL (≈ 538 µM)
MIC (Klebsiella pneumoniae [26]): 1020 µg/mL (≈ 2150 µM)
MIC (Klebsiella pneumoniae [27]): 1020 µg/mL (≈ 2150 µM)

C[C@@H](O)[C@H]1C(=O)N2C(C(=O)O)=C(SCCNC=N)C[C@H]12 [IMIPENEM ANHYDROUS]
MIC (Klebsiella pneumoniae [1]): < 1 µg/mL
MIC (Klebsiella pneumoniae [2]): < 1 µg/mL
MIC (Klebsiella pneumoniae [3]): 1 µg/mL (≈ 3.34 µM)
MIC (Klebsiella pneumoniae [4]): 4 µg/mL (≈ 13.4 µM)
MIC (Klebsiella pneumoniae [5]): 2 µg/mL (≈ 6.68 µM)
MIC (Klebsiella pneumoniae [6]): 2 µg/mL (≈ 6.68 µM)
MIC (Klebsiella pneumoniae [7]): 4 µg/mL (≈ 13.4 µM)
MIC (Klebsiella pneumoniae [8]): 4 µg/mL (≈ 13.4 µM)
MIC (Klebsiella pneumoniae [9]): 4 µg/mL (≈ 13.4 µM)
MIC (Klebsiella pneumoniae [10]): 4 µg/mL (≈ 13.4 µM)
MIC (Klebsiella pneumoniae [11]): 4 µg/mL (≈ 13.4 µM)
MIC (Klebsiella pneumoniae [12]): 8 µg/mL (≈ 26.7 µM)
MIC (Klebsiella pneumoniae [13]): 8 µg/mL (≈ 26.7 µM)
MIC (Klebsiella pneumoniae [14]): 8 µg/mL (≈ 26.7 µM)
MIC (Klebsiella pneumoniae [15]): 32 µg/mL (≈ 107 µM)
MIC (Klebsiella pneumoniae [16]): 8 µg/mL (≈ 26.7 µM)
MIC (Klebsiella pneumoniae [17]): 32 µg/mL (≈ 107 µM)
MIC (Klebsiella pneumoniae [18]): 32 µg/mL (≈ 107 µM)
MIC (Klebsiella pneumoniae [19]): 32 µg/mL (≈ 107 µM)
MIC (Klebsiella pneumoniae [20]): 32 µg/mL (≈ 107 µM)
MIC (Klebsiella pneumoniae [21]): 32 µg/mL (≈ 107 µM)
MIC (Klebsiella pneumoniae [22]): 64 µg/mL (≈ 214 µM)
MIC (Klebsiella pneumoniae [23]): 64 µg/mL (≈ 214 µM)
MIC (Klebsiella pneumoniae [24]): 128 µg/mL (≈ 428 µM)
MIC (Klebsiella pneumoniae [25]): 256 µg/mL (≈ 855 µM)
MIC (Klebsiella pneumoniae [26]): 512 µg/mL (≈ 1710 µM)
MIC (Klebsiella pneumoniae [27]): 512 µg/mL (≈ 1710 µM)

C[C@@H](O)[C@H]1C(=O)N2C(C(=O)O)=C(S[C@@H]3CN[C@H](C(=O)N(C)C)C3)[C@H](C)[C@H]12 [MEROPENEM]
MIC (Klebsiella pneumoniae [1]): < 0.25 µg/mL
MIC (Klebsiella pneumoniae [2]): 4 µg/mL (≈ 10.4 µM)
MIC (Klebsiella pneumoniae [3]): 4 µg/mL (≈ 10.4 µM)
MIC (Klebsiella pneumoniae [4]): 1 µg/mL (≈ 2.61 µM)
MIC (Klebsiella pneumoniae [5]): 2 µg/mL (≈ 5.22 µM)
MIC (Klebsiella pneumoniae [7]): 2 µg/mL (≈ 5.22 µM)
MIC (Klebsiella pneumoniae [8]): 4 µg/mL (≈ 10.4 µM)
MIC (Klebsiella pneumoniae [9]): 4 µg/mL (≈ 10.4 µM)
MIC (Klebsiella pneumoniae [10]): 8 µg/mL (≈ 20.9 µM)
MIC (Klebsiella pneumoniae [11]): 8 µg/mL (≈ 20.9 µM)
MIC (Klebsiella pneumoniae [12]): 8 µg/mL (≈ 20.9 µM)
MIC (Klebsiella pneumoniae [13]): 8 µg/mL (≈ 20.9 µM)
MIC (Klebsiella pneumoniae [19]): 32 µg/mL (≈ 83.4 µM)
MIC (Klebsiella pneumoniae [20]): 32 µg/mL (≈ 83.4 µM)
MIC (Klebsiella pneumoniae [21]): 64 µg/mL (≈ 167 µM)
MIC (Klebsiella pneumoniae [22]): 64 µg/mL (≈ 167 µM)
MIC (Klebsiella pneumoniae [23]): 128 µg/mL (≈ 334 µM)
MIC (Klebsiella pneumoniae [24]): 128 µg/mL (≈ 334 µM)
MIC (Klebsiella pneumoniae [25]): 256 µg/mL (≈ 668 µM)
MIC (Klebsiella pneumoniae [26]): 256 µg/mL (≈ 668 µM)
MIC (Klebsiella pneumoniae [27]): 512 µg/mL (≈ 1340 µM)
